In all, about 130,000 compounds went through this assay and about 900 (0.69%) were called active. Only a selection was taken, and actives are over-represented in it overall. Unmarked numbers belong to inactive results.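 The calls were made as follows: active = inhibition above a set limit, placed 3 SD over the median of all compounds (cut at about 26% in these data); inactive = the rest.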
test: compounds extending yeast replicative lifespan, primary screen, S. cerevisiae, OD615 (AID 775);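 also: 0% = nicotinamide-treated wells and 100% = cells grown without nicotinamide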; details: S. cerevisiae growth with nicotinamide, at 10 µM, stronger effect = higher value, deaD strain in restrictive glucose medium
Summary of the method: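 Test system: DeaD-strain S. cerevisiae / Buffer or medium: restrictive glucose medium / Also added: nicotinamide 1.5 mM / Doses: one concentration, 10 µM, DMSO 0.25% / Schedule: 48 h at 30 °C / Signal: OD615 measurement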

Row | Compound | inhibition of the nicotinamide effect
1 | O=C(Nc1cccc([N+](=O)[O-])c1)c1ccc2c(c1)OCO2 | -0.87%
2 | COc1ccc(CC(=O)Nc2ccc3c(c2)CCC3)cc1S(=O)(=O)N1CCOCC1 | 61% (active)
3 | COc1ccc(NC(=O)/C(Cl)=C(/Cl)S(=O)Cc2ccc(C)cc2)cn1 (stereo not given) | 45.5% (active)
4 | COc1ccc(/C=N/NC(=O)c2ccc(Cl)cc2)cc1COC(C)=O | -4.25%
5 | CN(C)C(CNC(=O)c1ccc(S(=O)(=O)NCc2ccco2)cc1)c1ccccc1 (stereo not given) | 3.63%
6 | S=C(Nc1cccc(Cl)c1)Nc1ccc2cn[nH]c2c1 | 32.1% (active)
7 | Cc1cc(C)c(NC(=S)N2CCCC2C(=O)O)c(C)c1 (stereo not given) | -4.99%
8 | CCN(c1ccccc1)S(=O)(=O)c1ccc(N)cc1 | -3.49%
9 | CCOC(=O)C(C)Sc1nnc(CSc2nc3nc(C)cc(C)n3n2)o1 (stereo not given) | -1.15%
10 | CCN1CCN(C(c2cccnc2)c2cc(Cl)c3cccnc3c2O)CC1 (stereo not given) | 30.4% (active)
11 | COc1cc(OC)c(-n2c(C)cc(C=O)c2C)cc1Cl | 39.8% (active)
12 | CC1(C)CC(=O)C=C(NC2CC(C)(C)NC(C)(C)C2)C1 | 5.33%
13 | Cc1ccc(NN=C2C(=O)OC(C)(C)OC2=O)c(C)c1 | -2.15%
14 | Cc1ccc2c(CC(=O)NCc3cccs3)coc2c1 | -1.73%
15 | CCCCN(C)c1ccc([N+](=O)[O-])cc1 | 0.62%
16 | Cc1cccc(N2Cc3ccccc3C2=NC(=O)c2ccc(Cl)nc2)c1 | 34.6% (active)
17 | COC(=O)c1ccccc1SC1CC(=O)N(c2cccc(C)c2)C1=O (stereo not given) | -3.77%
18 | CCCCSc1[nH]c(=O)c(C(=O)OCC)cc1C#N | 35.7% (active)
19 | Cc1nc2ccccc2n1CC(=O)N/N=C/c1cccs1 | 2.27%
20 | Cc1cccc(C(=O)c2cccc(C)c2)c1 | -6.29%
21 | O=C(/C=C/c1cccc([N+](=O)[O-])c1)NCCSCc1ccco1 | -4.01%
22 | CC(Sc1nc(-c2ccccc2)cc(C(F)(F)F)n1)C(=O)Nc1ccc2c(c1)OCO2 (stereo not given) | -1.2%
23 | NC(=O)c1ccccc1N=Cc1ccc2ccccc2c1 | 8.87%
24 | COCC(C)N=CC1=C(O)CC(C)(C)CC1=O (stereo not given) | -1.64%

Row | Compound | inhibition of the nicotinamide effect
25 | O=C1CCCC(O)=C1N=Nc1ccc2ncsc2c1 | -3.17%
26 | COc1ccc(C2C(C(=O)N3CCN(c4ccc(OC)cc4)CC3)c3ccccc3C(=O)N2C)cc1 (stereo not given) | -6.01%
27 | O=C(CN1C(=O)NC2(CCCCCC2)C1=O)NCc1cccs1 | 7.48%
28 | Cc1cccc(OP(=O)(Nc2c(C)n(C)n(-c3ccccc3)c2=O)Oc2cccc(C)c2)c1 | 0%
29 | CSCc1ccc(C(=O)Nc2cc(C)cc(C)c2)cc1 | 1.95%
30 | Cc1ccc(OCCOCCOc2ccc(Br)cc2/C=N\NC(=O)c2ccncc2)cc1 | -1.41%
31 | COc1ccc(-c2cc(C(F)(F)F)nc(S(C)(=O)=O)n2)cc1OC | 48.9% (active)
32 | CCOc1ccc(S(=O)(=O)N(CC(=O)O)c2ccccc2)cc1 | -6.31%
33 | Cc1ccc(C)c2[nH]c(=O)c(CCNC(=O)c3cccs3)cc12 | -0.37%
34 | CCN(CC(=O)NCCc1ccccc1)S(=O)(=O)c1ccc(C)cc1 | 5.67%
35 | O=C(c1cccc(S(=O)(=O)N2CCOCC2)c1)N1CCOCC1 | 4.86%
36 | Cc1cccc(N2CCN(C(=O)c3cccc(S(=O)(=O)N4CCc5ccccc5C4)c3)CC2C)c1 (stereo not given) | 9.33%
37 | O=C(OCc1ccc(Br)cc1)c1cccc(-c2nnc(-c3ccccc3)o2)c1 | 10.4%
38 | COC(=O)c1ccc(C(=O)OC)c(NC(=S)N2CCN(c3ccc(F)cc3)CC2)c1 | -4.39%
39 | COC(=O)C1=C(NC(=O)C(C)(C)C)CCS1 | -1.21%
40 | O=C(N/N=C/c1ccccn1)C12CC3CC(CC(C3)C1)C2 | 3.48%
41 | CCOC(=O)C1CCN(C(=O)/C=C/c2cc(OC)c(OC)c(OC)c2)CC1 | -0.86%
42 | Cc1cc(/C=C2/NC(=O)NC2=O)c(C)n1-c1cccnc1 | -0.65%
43 | CC1CN(S(=O)(=O)c2ccc(C(=O)Nc3sccc3C(N)=O)cc2)CC(C)O1 (stereo not given) | 0.65%
44 | Cc1c(C2=CCN(S(=O)(=O)c3ccc(Cl)cc3)CC2)c2ccccc2n1C | 2.05%
45 | CCn1ncc(CNC(=O)C2(C)CC2(Br)Br)c1C (stereo not given) | 9.74%
46 | COc1ccc(C)cc1NC(=O)C(OC(=O)c1cccc(S(=O)(=O)N(C)c2ccccc2)c1)c1ccccc1 (stereo not given) | -5.56%
47 | CC(C)Cc1nn2c(=O)cc(O)nc2s1 | 47.1% (active)
48 | COc1cc(C(=O)NNC(=O)c2ccc(S(=O)(=O)N3CCCCC3)cc2)cc(OC)c1OC | -0.56%

Row | Compound | inhibition of the nicotinamide effect
49 | O=C(NCC1CCCO1)c1ccc2ccccc2n1 (stereo not given) | -8.01%
50 | O=S(=O)(NCCSc1ccccn1)c1ccc(Cl)cc1 | 10.5%
51 | COc1ccc(NS(=O)(=O)c2ccc(NC(=S)NC(=O)/C=C/c3ccc(C)cc3)cc2)nn1 | -1.4%
52 | O=C(NC(CC(=O)N1CCN(c2ccccc2)CC1)c1ccccc1)c1ccccc1Cl (stereo not given) | 35.4% (active)
53 | CCOC(=O)C(C)Sc1nc2ccccc2c(=O)n1CC1CCCCC1 (stereo not given) | 8.34%
54 | COc1cccc(NC(=O)CC(c2ccc(OC(C)C)cc2)c2ccccc2OC)c1 (stereo not given) | 9.84%
55 | O=C(O)C1CC(=O)N(Cc2cccnc2)C1 (stereo not given) | -1.28%
56 | CNC(=S)N1CCN(c2ccccn2)CC1 | 1.57%
57 | CCOc1ccccc1/C=c1\sc2nc(-c3ccco3)nn2c1=O | 21.5%
58 | CCN(CC)CCn1c(/N=C/c2cc(Br)ccc2O)nc2ccccc21 | 37.7% (active)
59 | Cc1nn(CC(=O)Nc2ccc(N(C)C)cc2)c(C)c1[N+](=O)[O-] | -0.66%
60 | Cc1nnc(C)n1/N=C/c1ccc(C(C)C)cc1 | 1.31%
61 | Cn1cccc1/C=C1\SC(=S)N(NC(=O)c2ccc(Cl)cc2)C1=O | 3.79%
62 | Cc1ccc2nc(-c3cccnc3)c(NC3CCCC3)n2c1 | -2.42%
63 | CCCN1Cc2cccc(C(=O)Nc3ccc(S(=O)(=O)N4CCCCCC4)cc3)c2C1=O | -3.05%
64 | Cc1csc(NC(=S)Nc2cccc(Cl)c2)n1 | -1.45%
65 | CC(=O)c1cc(C#N)c(SCC(=O)C(C)(C)C)nc1C | -19%
66 | COc1cc(NC(=S)NNC(=O)CC(C)C)c(OC)cc1Cl | 0.62%
67 | CC(C)(C)c1ccc(/C=C/C(=O)Nc2ncccn2)cc1 | -2%
68 | Cc1cc(C(=O)N/N=C/c2cc([N+](=O)[O-])cc(C)c2O)n[nH]1 | -1.48%
69 | Cc1cc(/C=C(/C#N)C(=O)Nc2ccc(Cl)cc2)c(C)n1-c1cccnc1 | 0.59%
70 | Cc1c(NC(=S)NCc2ccc(F)cc2)cccc1[N+](=O)[O-] | 0.2%
71 | CC(=O)c1c(O)cc2n(c1=O)-c1ccc(Cl)cc1C2(C)C | 50.9% (active)
72 | Cc1ccc(CC(=O)Nc2ccc(OC(F)F)c(Cl)c2)cc1C | 0.1%

Row | Compound | inhibition of the nicotinamide effect
73 | NS(=O)(=O)c1ccc(CCNC(=S)Nc2ccc(S(N)(=O)=O)cc2)cc1 | 1.53%
74 | Cc1[nH]c2ccccc2c1/C=N\NC(=O)Cn1nnc(-c2ccccc2)n1 | 1.83%
75 | Cc1nnc(NC(=O)/C=C/c2ccco2)s1 | -3.6%
76 | CC12CCC(C(=O)N(c3cccc(Cl)c3)C1=O)C2(C)C (stereo not given) | 3.45%
77 | COc1ccc(-n2c(=S)[nH]c3sc4c(c3c2=O)CCc2ccccc2-4)cc1 | 8.03%
78 | O=C(/C=C/Sc1ncn[nH]1)c1ccc(Cl)cc1 | 44.7% (active)
79 | O=C(/C=C/NCc1ccc(F)cc1)c1ccccc1 | 26.6% (active)
80 | CC(C)Oc1c(Br)cc(Br)cc1/C=N/NC(N)=S | 0.87%
81 | COc1ccc(C(=O)COC(=O)c2ccc3ccccc3n2)cc1 | -4.94%
82 | O=C(NCc1ccccc1Cl)C1CCC(CNc2c(N3CCCCC3)c(=O)c2=O)CC1 (stereo not given) | 3.91%
83 | O=C(COC(=O)c1cc(=O)[nH]c2ccccc12)Nc1nc(-c2cccc(Br)c2)cs1 | -0.45%
84 | Oc1ccc(Br)cc1C=Nc1ccc2[nH]ncc2c1 | 40.4% (active)
85 | CCc1ccc2c(c1)C(c1ccc([N+](=O)[O-])cc1)=NNC(c1ccccc1)=N2 | -1.67%
86 | Cn1c2ccccc2c(=O)c2c(=O)n(Cc3ccco3)c(COc3ccccc3)nc21 | 17.5%
87 | Cn1c(=O)c(C(=O)Nc2ncccn2)c(O)c2ccccc21 | -13.7%
88 | O=C(CCCN1C(=O)/C(=C/c2ccco2)SC1=S)Nc1ccccc1 | 4.28%
89 | Cc1ccc(SCCC(=O)NC(C(C)C)C(C)C)cc1 | 1.38%
90 | CCOc1ccc2nc(C(=O)N3CCCC(C)C3)sc2c1 (stereo not given) | -4.7%
91 | CCN(CC)S(=O)(=O)c1cccc(-c2n[nH]c(=S)n2/N=C/c2ccc(C(=O)OC)cc2)c1 | -2.04%
92 | O=S(=O)(ON(c1ccccc1)S(=O)(=O)c1ccccc1)c1ccccc1 | 43.7% (active)
93 | N#CCSc1nc2ccccc2c(=O)n1-c1ccccc1 | -7.51%
94 | CCCCCOc1ccc(/C=C/C(=O)NCCc2nc3ccccc3[nH]2)cc1OC | 3.92%
95 | CCn1c(NC(=O)c2nn(C)cc2Br)nc2ccccc21 | -7.14%
